CCR6 antag = CCR6 receptor antagonists, primary screen, cell-based, CHO-K1, luminescence, beta-arrestin, uHTS. C-C chemokine receptor type 6 (Homo sapiens), P51684. CHO-K1 CCR6 PathHunter beta-arrestin, CCL20-stimulated. 0.49% of 340,000 active. inhibition, % at 20 µM;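 active means compounds whose inhibition of the agonist-driven luminescence signal at 20 µM reaches about 50%, limit read from the data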;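 further: cells stimulated with CCL20 at 14 nM final; plate controls were DMSO with CCL20 for no effect and DMSO without agonist for full effect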
PfG6PD inh = PfG6PD enzyme inhibitors, primary screen, biochemical, fluorescence intensity, uHTS; PfGluPho enzyme, NADPH resazurin-diaphorase fluorescence; inhibition, % at 20 µM; 0.78% of 350,000 active; AID 504690, 2011;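 active means inhibition reaching at least a set limit at 20 µM in the primary screen, cut at about 59% in these data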;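 further: 0% = DMSO wells with substrate and 100% = DMSO wells lacking glucose-6-phosphate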
CXCR6 inh = CXCR6 receptor inhibitors, primary screen, cell-based, beta-arrestin, luminescence, CHO-K1 PathHunter, 1536-well. 0.36% of 360,000 active. C-X-C chemokine receptor type 6 (Homo sapiens), O00574. inhibition, % at 20 µM; in the data active means inhibition above about 34%, passing the limit was not always enough;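 further: antagonist mode with CXCL16 agonist at 10 nM final; 0% = 10 nM CXCL16 with DMSO and 100% = unstimulated wells without agonist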
Target sequence (O00574 whole entry, looked up): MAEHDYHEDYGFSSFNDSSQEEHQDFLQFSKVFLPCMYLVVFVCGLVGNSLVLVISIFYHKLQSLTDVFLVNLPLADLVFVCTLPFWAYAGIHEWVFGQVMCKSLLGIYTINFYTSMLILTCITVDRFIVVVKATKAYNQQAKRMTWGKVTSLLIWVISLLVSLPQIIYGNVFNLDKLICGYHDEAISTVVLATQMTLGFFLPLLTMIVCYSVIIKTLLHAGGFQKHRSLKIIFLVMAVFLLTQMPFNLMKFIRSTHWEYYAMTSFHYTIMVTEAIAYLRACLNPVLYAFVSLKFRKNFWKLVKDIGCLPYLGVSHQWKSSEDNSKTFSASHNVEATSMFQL
B2AR ag = beta2AR agonists driving receptor internalization, primary screen, cell-based, FAP fluorogen, flow cytometry | AID 504454, 2011 | response, % (no concentration beside the values) | Am2.2-beta2AR cells | 0.43% of 340,000 active;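 active means response above a set limit, near 3 SD of response in nonfluorescent compounds, cut at about 42% in these data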
APJ ag = agonists of human apelin receptor APJ, primary screen, CHO-K1 cells, PathHunter beta-arrestin, luminescence; P35414; 0% DMSO wells, 100% apelin; activation, % at 20 µM; 0.11% of 330,000 active;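 active means activation more than six SD over the plate average, tested at 20 µM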;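 further: 0% = DMSO alone and 100% = apelin-13 at 10 nM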
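Test system – PathHunter CHO-K1 APJ (AGTRL-1) beta-arrestin reporter cells · Input – 1000 cells/well · Compound – single test compound dose, 20 µM final, 1% DMSO · Times – compound stimulation 90 min at 25 °C, detection 60 min · Technique – beta-gal luminescence · Read-out basis – APJ–arrestin association signal · Control set – negative DMSO alone, positive Apelin-13 at 10 nM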
APJ antag = antagonists of human apelin receptor APJ, primary screen, CHO-K1 cells, beta-arrestin complementation, luminescence. P35414. inhibition, % at 20 µM. 0.32% of 330,000 active;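 active means inhibition above about 40% at 20 µM, limit read from the data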;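 further: cells challenged with 10 nM apelin-13 agonist together with compound; plate controls were apelin-13 plus DMSO wells for no effect and DMSO wells lacking apelin-13 for full effect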
PfGluPho conf = PfG6PD inhibitors, hit retest, confirmation, biochemical, fluorescence intensity, single concentration. shares compounds with PfG6PD inh. recombinant PfGluPho, NADPH-diaphorase-resazurin fluorescence. inhibition, % at 20 µM. 34% of 2,400 active;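 active means inhibition of at least 50% at 20 µM in any single replicate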;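 further: 0% = DMSO with substrate and 100% = DMSO lacking glucose-6-phosphate substrate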
Diaph ctr 10uM = diaphorase inhibitors and chemical oxidizers, confirmation, counter-screen for P. falciparum G6PD inhibitor project, biochemical, fluorescence intensity, 10 µM NADPH; shares compounds with PfG6PD inh; diaphorase-coupled resazurin reduction, NADPH 10 uM; inhibition, % at 20 µM; 39% of 820 active; AID 504862, 2011;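 active means average inhibition reaching 50% or more with the compound at 20 µM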;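 further: resorufin red fluorescence formed as diaphorase reduces resazurin using NADPH; 0% = DMSO with enzyme and 100% = DMSO without enzyme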
Diaph ctr 30uM = diaphorase inhibitors and chemical oxidizers, confirmation, counter-screen for P. falciparum G6PD inhibitor project, biochemical, fluorescence intensity, 30 µM NADPH. shares compounds with PfG6PD inh. Diaphorase/resazurin coupled assay, resorufin fluorescence. inhibition, % at 20 µM. 29% of 820 active;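 active means inhibition averaging 50% or more, tested at 20 µM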;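 further: 0% = DMSO with enzyme and 100% = DMSO wells lacking diaphorase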
* = called active by the depositor; x = not tested or not shown. In the library only some 1.7% were active in any assay of this set; here they are far more common.

SMILES	CCR6 antag	PfG6PD inh	CXCR6 inh	B2AR ag	APJ ag	APJ antag	PfGluPho conf	Diaph ctr 10uM	Diaph ctr 30uM
COc1ccc2c3c(ccc2c1)C(=O)/C(=C/O)CC3	-15	69*	-7	-24	x	x	45	x	x
Cc1ccc(S(=O)c2ccc([N+](=O)[O-])c3nonc23)cc1 (stereo unspecified)	x	117*	13	x	x	x	103*	11	11
[O-]/[N+](=C\c1ccco1)c1ccc(Cl)cc1	5	89*	-3	11	-1	-9	62*	38	13
O=C(Nc1ccc2cn[nH]c2c1)c1c(Cl)cccc1Cl	1	41	-5	7	0	-3	x	x	x
CCCCOc1cc(NCc2ccccc2)c2ncn(C(C)C)c2c1	13	73*	-38	2	-2	-9	31	x	x
O=C(Nc1ccccc1[N+](=O)[O-])C1COc2ccccc2O1 (stereo unspecified)	3	2	3	5	2	-3	x	x	x
COC(=O)CCC(=O)OC1(C)C(=O)C2=CN(Cc3ccccc3)C(c3ccc(OC)cc3)=CC2=C(Br)C1=O (stereo unspecified)	2	78*	3	6	18	-92	47	x	x
Cn1cc(S(=O)(=O)CC(=O)Nc2ccc(Br)cc2)c2ccccc21	0	87*	0	-8	-2	-6	39	x	x
Cc1ccc(S(=O)(=O)/N=C(/c2ccc(F)cc2)N(C)C)cc1	1	-12	8	-2	-2	19	x	x	x
COc1ccc(/C=C2\SC(N)=NC2=O)cc1	-22	7	-8	9	-3	-3	x	x	x
CC(C)n1cnc2c(NCc3ccccc3)cc(N[C@H](C)CO)cc21	1	67*	-10	-4	5	-4	37	x	x
COc1ccc(CN(C)C(=O)c2cc(S(=O)(=O)N3CCCCCC3)ccc2OC)cc1OC	20	-10	-6	3	-5	6	x	x	x
C/C(=N\NC(=O)C(O)c1ccccc1)c1cccnc1 (stereo unspecified)	-1	-3	2	2	-2	-2	x	x	x
CCN(CC)S(=O)(=O)c1ccc(/C=C/C(=O)NC2CCCCC2)cc1	22	0	6	-26	-3	22	x	x	x
CN(C)C(=O)/C(C#N)=C\c1cc(Br)c(Sc2ccc(Cl)cc2)o1	24	107*	-1	-1	x	x	-8	x	x
Cc1c(C(=O)Nc2ccncc2)sc2nc(-c3ccccc3)cn12	-2	78*	-12	-6	5	6	24	x	x
NC(=O)c1sc2nc(N3CCOCC3)c3c(c2c1N)CCCC3	19	66*	2	1	-1	1	12	x	x
CCc1cc(-c2n[nH]c(C)c2-c2ccccc2Cl)c(O)cc1OC	11	98*	6	11	-2	-11	51*	55*	34
CCOc1ccc(C(=O)COc2ccc(NC(C)=O)cc2)cc1	12	-12	0	0	-1	-5	x	x	x
COc1cccc(C2(c3cccc(OC)c3)CC2C(=O)Nc2ccccc2Cl)c1 (stereo unspecified)	18	88*	14	5	2	5	37	x	x
COCCn1c2nc(=O)n(-c3ccccc3)c(=O)c-2nc2ccccc21	x	59*	-14	x	x	x	38	x	x
CCc1nnc(N/N=C/c2ccc(-c3ccc([N+](=O)[O-])cc3)o2)n1N	0	69*	7	-5	-1	-35	27	x	x
Cc1ccc2cccc(Oc3ccc([N+](=O)[O-])cc3[N+](=O)[O-])c2n1	8	121*	0	2	1	-6	91*	94*	80*
O=C(NC1CCCC1)c1ccc2nc(-c3ccco3)c(-c3ccco3)nc2c1	8	53	0	14	4	-29	x	x	x
O=C(CSc1nc2ccccc2o1)N/N=C/c1ccco1	3	24	0	-10	-5	31	x	x	x
SMILES	CCR6 antag	PfG6PD inh	CXCR6 inh	B2AR ag	APJ ag	APJ antag	PfGluPho conf	Diaph ctr 10uM	Diaph ctr 30uM
O=C(C(Cc1ccccc1)N1C(=O)C2C3C=CC(C3)C2C1=O)N1CCCCCC1 (stereo unspecified)	11	-18	5	15	0	9	x	x	x
Cc1cc(C)n(CCc2nc(-c3cccs3)cs2)n1	20	33	-6	4	-1	7	x	x	x
CCOC(=O)[C@]12CCCC=C1N(Cc1ccco1)C(=O)[C@H](CC(=O)N1CCN(C(=O)c3ccco3)CC1)C2	x	x	-6	x	x	x	x	x	x
O=C(NC(=S)Nc1cccc(Cl)c1Cl)C1CC1	13	15	-2	-10	-1	-4	x	x	x
Cc1nn(C(=O)c2ccco2)c(C)c1Sc1ccc(Cl)cc1	2	-4	3	-10	-2	-18	x	x	x
Cc1cc(C(=O)CSc2nnnn2C)c(C)n1-c1ccc2c(c1)OCCO2	8	11	5	2	3	3	x	x	x
C=CCOc1c(Cl)cc(CNc2ccc3[nH]c(=O)[nH]c3c2)cc1OC	-25	64*	-19	-1	0	-3	58*	21	18
CN(O)/C=c1/ccc2c(n1)C(=O)C=CC=2	35	68*	5	-5	2	-24	58*	-18	-12
O=C(Cc1cccc(NC(=O)C2CCN(C(=O)C3CC3)CC2)c1)Nc1cccc(C(=O)N2CCCC2)c1	-4	-3	-7	4	-3	-2	x	x	x
COc1ccc([N+](=O)[O-])cc1COc1cc(C)cc2oc(=O)cc(-c3ccccc3)c12	18	86*	16	1	-2	0	28	x	x
CSc1nc(N2CCOCC2)nc2ccc(C)cc12	-5	-4	-7	6	-5	14	x	x	x
O=C(CCCSc1ccc(Cl)cc1)Nc1cc(S(=O)(=O)N2CCOCC2)ccc1O	-7	74*	-10	7	-1	-3	25	x	x
COc1ccc(Nc2cc(C)c3c(O)cccc3n2)cc1	6	120*	-1	0	-6	-21	56*	19	43
